In ChEMBL document CHEMBL4689842, “EUbOPEN Chemogenomics Library wave 1” (2021):

System: HEK-293T
Experiment: Multiplex assay against HEK293T;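 on Population Tubulin-Different-Phenotype (%): share of the cells with healthy nuclei that show this phenotype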
Assay type: toxicity, cell-based
Details: human
Procedure, shortened: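 Values for tubulin, mitochondrial-mass and membrane-permeability phenotypes are per cents of cells with healthy nuclei. These cells were identified by CellPathfinder machine-learning gating of live cells that had been stained at seeding with Hoechst33342, BioTracker Green Microtubule Cytoskeleton Dye, MitoTracker Red and Annexin V Alexa Fluor 680 and imaged on a CQ1 microscope at 37°C and 5% CO2 after compound addition. The gating first set Hoechst high-intensity objects apart from normal cells, then split normal cells into healthy, pyknosed or fragmented nuclei, and pyknosed cells into mitotic or apoptotic.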

[1] = 12 h, 1 µM, compound concentration 1 uM, replicate 1
[2] = 12 h, 1 µM, compound concentration 1 uM, replicate 2
[3] = 12 h, 10 µM, compound concentration 10 uM, replicate 1
[4] = 12 h, 10 µM, compound concentration 10 uM, replicate 2
[5] = 24 h, 1 µM, compound concentration 1 uM, replicate 1
[6] = 24 h, 1 µM, compound concentration 1 uM, replicate 2
[7] = 24 h, 10 µM, compound concentration 10 uM, replicate 1
[8] = 24 h, 10 µM, compound concentration 10 uM, replicate 2

In the case of `COc1ccc(-c2ccc3c(N4CCOCC4)nc(N4C[C@@H](C)O[C@@H](C)C4)nc3n2)cc1CO` [Ku-0063794], the “Population Apoptotic (%)” value [1] is reported as 17%, the “Population Fragmented Nuclei (%)” value [1] is reported as 21% and the “Population Healthy Nuclei (%)” value [1] is reported as 63%. The “Population Hoechst High Intensity Objects (%)” value [1] was 20%, the “Population Membrane Permeable-Phenotype (%)” value [1] was 6% and the “Population Mitochondria Different-Phenotype (%)” value [1] was 3%. For the same compound, the “Population Mitotic Cells (%)” value [1] was 82%, the “Population Normal (%)” value [1] was 79% and the “Population Pyknosed Nuclei (%)” value [1] was 14%. The “Population Tubulin-Different-Phenotype (%)” value [1] was 3%, the “Total Cell Count” value [1] was 492 and the “Population Apoptotic (%)” value [2] was 8%. The “Population Fragmented Nuclei (%)” value [2] was 12%, the “Population Healthy Nuclei (%)” value [2] was 82% and the “Population Hoechst High Intensity Objects (%)” value [2] was 2%. For the same compound, the “Population Membrane Permeable-Phenotype (%)” value [2] was 1%, the “Population Mitochondria Different-Phenotype (%)” value [2] was 4% and the “Population Mitotic Cells (%)” value [2] was 91%. For the same compound, the “Population Normal (%)” value [2] was 97%, the “Population Pyknosed Nuclei (%)” value [2] was 4% and the “Population Tubulin-Different-Phenotype (%)” value [2] was 5%. For the same compound, the “Total Cell Count” value [2] was 1701, the “Population Apoptotic (%)” value [3] was 41% and the “Population Fragmented Nuclei (%)” value [3] was 31%. For the same compound, the “Population Healthy Nuclei (%)” value [3] was 63%, the “Population Hoechst High Intensity Objects (%)” value [3] was 52% and the “Population Membrane Permeable-Phenotype (%)” value [3] was 11%. For the same compound, the “Population Mitochondria Different-Phenotype (%)” value [3] was 10%, the “Population Mitotic Cells (%)” value [3] was 58% and the “Population Normal (%)” value [3] was 47%. For the same compound, the “Population Pyknosed Nuclei (%)” value [3] was 4%, the “Population Tubulin-Different-Phenotype (%)” value [3] was 12% and the “Total Cell Count” value [3] was 726. For the same compound, the “Population Apoptotic (%)” value [4] was 40%, the “Population Fragmented Nuclei (%)” value [4] was 11% and the “Population Healthy Nuclei (%)” value [4] was 87%. The “Population Hoechst High Intensity Objects (%)” value [4] was 27%, the “Population Membrane Permeable-Phenotype (%)” value [4] was 4% and the “Population Mitochondria Different-Phenotype (%)” value [4] was 15%. The “Population Mitotic Cells (%)” value [4] was 60%, the “Population Normal (%)” value [4] was 72% and the “Population Pyknosed Nuclei (%)” value [4] was 1%. The “Population Tubulin-Different-Phenotype (%)” value [4] was 17%, the “Total Cell Count” value [4] was 1160 and the “Population Apoptotic (%)” value [5] was 19%. The “Population Fragmented Nuclei (%)” value [5] was 19%, the “Population Healthy Nuclei (%)” value [5] was 71% and the “Population Hoechst High Intensity Objects (%)” value [5] was 11%. For the same compound, the “Population Membrane Permeable-Phenotype (%)” value [5] was 8%, the “Population Mitochondria Different-Phenotype (%)” value [5] was 2% and the “Population Mitotic Cells (%)” value [5] was 80%. For the same compound, the “Population Normal (%)” value [5] was 88%, the “Population Pyknosed Nuclei (%)” value [5] was 8% and the “Population Tubulin-Different-Phenotype (%)” value [5] was 7%. The “Total Cell Count” value [5] was 554, the “Population Apoptotic (%)” value [6] was 12% and the “Population Fragmented Nuclei (%)” value [6] was 33%. The “Population Healthy Nuclei (%)” value [6] was 64%, the “Population Hoechst High Intensity Objects (%)” value [6] was 4% and the “Population Membrane Permeable-Phenotype (%)” value [6] was 5%. The “Population Mitochondria Different-Phenotype (%)” value [6] was 0%, the “Population Mitotic Cells (%)” value [6] was 87% and the “Population Normal (%)” value [6] was 95%. For the same compound, the “Population Pyknosed Nuclei (%)” value [6] was 1%, the “Population Tubulin-Different-Phenotype (%)” value [6] was 6% and the “Total Cell Count” value [6] was 2828. The “Population Apoptotic (%)” value [7] was 27%, the “Population Fragmented Nuclei (%)” value [7] was 31% and the “Population Healthy Nuclei (%)” value [7] was 65%. For the same compound, the “Population Hoechst High Intensity Objects (%)” value [7] was 52%, the “Population Membrane Permeable-Phenotype (%)” value [7] was 11% and the “Population Mitochondria Different-Phenotype (%)” value [7] was 9%. The “Population Mitotic Cells (%)” value [7] was 72%, the “Population Normal (%)” value [7] was 47% and the “Population Pyknosed Nuclei (%)” value [7] was 3%. The “Population Tubulin-Different-Phenotype (%)” value [7] was 17%, the “Total Cell Count” value [7] was 759 and the “Population Apoptotic (%)” value [8] was 12%. For the same compound, the “Population Fragmented Nuclei (%)” value [8] was 26%, the “Population Healthy Nuclei (%)” value [8] was 71% and the “Population Hoechst High Intensity Objects (%)” value [8] was 24%. For the same compound, the “Population Membrane Permeable-Phenotype (%)” value [8] was 9%, the “Population Mitochondria Different-Phenotype (%)” value [8] was 4% and the “Population Mitotic Cells (%)” value [8] was 88%. For the same compound, the “Population Normal (%)” value [8] was 75%, the “Population Pyknosed Nuclei (%)” value [8] was 2% and the “Population Tubulin-Different-Phenotype (%)” value [8] was 32%. The “Total Cell Count” value [8] was 1535.
